Source: PubChem
HCT116 bCat-KO = beta-catenin-lacking colon tumor cell growth suppression. HCT116 beta-catenin knockout viability, CellTiter-Glo, 60 h; active compounds read low. viability, % at 10 µM. hit rate 1.5% among 140,000. AID 818;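 active = viability at or under a set limit, the compound median less 4 SD, cut at about 6% in these data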
H69AR growth 86K = growth inhibitors of human H69AR lung tumor cells. H69AR lung tumor viability, ATP luminescence, 72 h; active compounds read low. viability, % at 10 µM. hit rate 6% among 85,000. AID 598;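 active = viability at or below 40%; inactive = viability above 40%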;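 note: multidrug resistant small cell line overexpressing MRP-1 efflux transporter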
Fibroblast inh = blocks proliferation of human lung fibroblasts; hit rate 1.1% among 85,000; LL 47 human lung fibroblast viability, ATP luminescence; active compounds read low; viability, % at 10 µM;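 active = viability at or below 50% in the single dose screen; inactive = viability above 50%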;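 note: compound exposure lasted 72 h before the ATP readout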
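Test system: LL 47 human lung fibroblasts / Incubation: 72 h compound exposure at 37 °C after overnight plating / Technique: luminescent ATP detection, CellTiter-Glo / Compound dosing: 0.1% DMSO in all compound wells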
PTEN del growth = PTEN-deleted cell growth suppression | hit rate 1.2% among 140,000 | HCT116 PTEN-null viability, CellTiter-Glo, 60 h; active compounds read low | viability, % at 10 µM;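 active = viability at or below a set limit, 4 SD under the median of all tested compounds, cut at about 3.7% in these data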;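 note: PTEN knockout HCT116 line with beta catenin targeted HCT116 as companion control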
HUVEC inhibit = inhibitors of human endothelial cell proliferation. HUVEC proliferation, CellTiter-Glo luminescence, 72 h; active compounds read low. viability, % at 10 µM (by protocol). hit rate 1.1% among 86,000;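 active = viability at or below 30%; inactive = viability above 30%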
Of the large screens only hits and unclear results are named; the others gave an inactive call. The entries come from a sample that favours hits as a whole.

CNC(=O)[C@@]1(C)C=C[C@@H](Cc2ccccc2)N1C(=O)OC	none (no result: H69AR growth 86K, Fibroblast inh, HUVEC inhibit)
Cc1cccc(C(=O)NNC(=O)CN2C(=O)c3ccccc3C2=O)c1	none (no result: H69AR growth 86K, Fibroblast inh, HUVEC inhibit)
CCOc1ccc2nc(SCC(=O)N3CCCCCC3)c(C#N)cc2c1	H69AR growth 86K 38 (no result: Fibroblast inh)
COC(=O)c1ccc(Cl)c(NC(=O)NC2CCCCC2)c1	H69AR growth 86K 29
CCOc1ccccc1N1CCN(c2nc(N)c(C#N)c(CC#N)c2C#N)CC1	H69AR growth 86K 20.1
CN1C(=O)C(O)(CC(=O)c2ccc3c(c2)OCO3)c2ccccc21 (centres undefined)	none
COc1ccccc1NS(=O)(=O)c1cccc(NC(=O)Nc2cccc(Cl)c2)c1	HCT116 bCat-KO 3.9 (no result: H69AR growth 86K, Fibroblast inh, HUVEC inhibit)
CC1(C)Cc2c(cnn2-c2ccccc2)C(=O)/C1=N\NC(=O)c1ccccc1N	none
COc1ccc(OC(C)C(=O)N2CCc3ccccc3C2)cc1 (centres undefined)	H69AR growth 86K 25
CCc1nc2ccccc2c(=O)n1CCCCn1c(CC)nc2ccccc2c1=O	none (no result: HCT116 bCat-KO, PTEN del growth)
Fc1ccc(CNC(=S)Nc2ccccc2Cl)cc1	none (no result: H69AR growth 86K, Fibroblast inh, HUVEC inhibit)
Cc1ccc(OCC(=O)Nc2cc(S(=O)(=O)N3CCCCC3)ccc2C)c([N+](=O)[O-])n1	none (no result: H69AR growth 86K, Fibroblast inh, HUVEC inhibit)
COc1cccc(-n2c(SCC(N)=O)nc3c([nH]c4ccccc43)c2=O)c1	H69AR growth 86K 23
CCCCn1c(SCC(=O)c2ccc(OC)cc2OC)nc2cc(S(N)(=O)=O)ccc21	none
CC1Cc2cc(-c3csc(NC(=O)Cc4cccs4)n3)ccc2N1S(C)(=O)=O (centres undefined)	HCT116 bCat-KO 5.6
COc1ccc(Nc2ncnc3c2cnn3-c2ccccc2)cc1OC	H69AR growth 86K 37
CC(=O)c1nc(N2C(=O)CC(Cc3ccccc3)C2=O)sc1C (centres undefined)	none (no result: H69AR growth 86K, Fibroblast inh, HUVEC inhibit)
CCOc1ccc2nc(NC(=O)CS(=O)(=O)c3ccc(C)cc3)sc2c1	H69AR growth 86K 2.2
CCOC(=O)/C(N=Nc1sc(C(=O)OC)c(C)c1C(=O)OCC)=C(\O)CCl	none (no result: H69AR growth 86K, Fibroblast inh, HUVEC inhibit)
Cc1ccsc1C1C=C(c2cccc(Br)c2)Nc2ncnn21 (centres undefined)	none
O=S(=O)(c1ccc(F)cc1)N(CCO)CC(O)Cn1c2ccccc2c2ccccc21 (centres undefined)	H69AR growth 86K 13
CCOc1cc2[nH]c(=O)n(CCCCCC(=O)NCc3ccc4c(c3)OCO4)c(=O)c2cc1OCC	H69AR growth 86K 18, Fibroblast inh 34 (no result: HCT116 bCat-KO, PTEN del growth)
O=C(Nc1ccc(S(=O)(=O)N2CCCCC2)cc1)c1ccc(CN2CCOCC2)cc1	HCT116 bCat-KO 5.9
CCN(CC)CCN1C(=O)c2oc3ccccc3c(=O)c2C1c1cccc(Br)c1 (centres undefined)	H69AR growth 86K 37
CCOc1cc(N2CCOCC2)c(OCC)cc1NC(=O)COC(=O)c1cc(C)oc1C	H69AR growth 86K 38
Cn1nc(CC(=O)NCc2ccc(F)cc2)c2ccccc2c1=O	none
CCSC1(SCC)N=C(N)C2(C#N)C(c3ccc(F)cc3)C12C#N (centres undefined)	H69AR growth 86K 0.8, Fibroblast inh 3.8, HUVEC inhibit 9.6
Cc1cc(-n2c(SCC(=O)NCc3cccs3)nc3n[nH]c(C)c3c2=N)ccc1Cl	H69AR growth 86K 24.5 (no result: PTEN del growth)
Cc1cc([N+](=O)[O-])ccc1NC(=S)NC(=O)Cc1ccccc1	none
COC(=O)C(NC(=O)c1ccccc1)(Nc1cc(C)cc(C)n1)C(F)(F)F (centres undefined)	none
CCCN(CC1CC1)C(=S)Nc1ccc(Oc2ccccc2)cc1	none (no result: H69AR growth 86K, Fibroblast inh, HUVEC inhibit)
CCSc1nnc(NC(=O)CSc2nnc(CNC(=O)c3ccc(OC)c(OC)c3)o2)s1	none (no result: H69AR growth 86K, Fibroblast inh, HUVEC inhibit)
O=C(CN1CCN(S(=O)(=O)c2ccc(Br)cc2)CC1)N/N=C/c1cccnc1	none (no result: H69AR growth 86K, Fibroblast inh, HUVEC inhibit)
Cc1nn(CC(=O)Nc2ccc3c(c2)oc2ccccc23)c(=O)c2ccccc12	H69AR growth 86K 3.3
COc1ccc([N+](=O)[O-])cc1NC(=S)NC(NC(=O)Cc1ccc(OC)c(OC)c1)C(Cl)(Cl)Cl (centres undefined)	HCT116 bCat-KO 4.9 (no result: H69AR growth 86K, Fibroblast inh, HUVEC inhibit)
Cc1ccc(CNC(=O)c2oc3ccc(S(=O)(=O)N4CCOCC4)cc3c2C)cc1	H69AR growth 86K 31
CN(C)c1ccc(/C=[N+](\[O-])C2N(c3ccccc3)C(=S)SC2(C)C)cc1 (centres undefined)	none (no result: H69AR growth 86K, Fibroblast inh, HUVEC inhibit)
Cc1ccc(Nc2nc(N/N=C/c3c[nH]c4ccccc34)nc(N3CCOCC3)n2)cc1	HCT116 bCat-KO 5.1, PTEN del growth 2.8 (no result: H69AR growth 86K, Fibroblast inh, HUVEC inhibit)
CCOC(=O)C1=C(O)/C(=C/c2cn(CC(=O)NCC3CCCO3)c3ccccc23)SC1=Nc1ccc(C)cc1 (centres undefined)	H69AR growth 86K 23, Fibroblast inh 27, HUVEC inhibit 12 (no result: HCT116 bCat-KO, PTEN del growth)
Cc1onc(-c2ccccc2)c1C(=O)NC(=S)Nc1sc2c(c1C#N)CCCC2	none (no result: H69AR growth 86K, Fibroblast inh, HUVEC inhibit)
COc1cccc(-n2sc3c(c2=S)-c2cc(OC)ccc2NC3(C)C)c1	none (no result: H69AR growth 86K, Fibroblast inh, HUVEC inhibit)
COc1ccc(-c2cc(C(F)(F)F)n3ncc(C(=O)NCC4CCCO4)c3n2)cc1 (centres undefined)	H69AR growth 86K 20
Nc1c([N+](=O)[O-])cnnc1-c1ccccc1	none (no result: H69AR growth 86K, Fibroblast inh, HUVEC inhibit)
CCn1cc(C(=O)NCc2ccc3c(c2)OCO3)c(=O)c2ccc(C)nc21	none (no result: HCT116 bCat-KO, PTEN del growth)
Cc1cccc(N/C=C/C(=O)c2cccs2)c1C	none (no result: H69AR growth 86K, Fibroblast inh, HUVEC inhibit)
C/C(=N\NC(=O)C1COc2ccccc2O1)c1ccccn1 (centres undefined)	HCT116 bCat-KO 5.0 (no result: H69AR growth 86K, Fibroblast inh, HUVEC inhibit)
